The target of one test is human calmodulin (human) (UniProt P0DP23). As to the kind of experiment: native gel or EMSA.
The next test has as its target human CaM (calmodulin) (Homo sapiens, UniProt P0DP23). Put plainly: Native gel titration of CaM with peptide. It is filed as binding. As to conditions: presence of calcium ions; from Kd,app by native gel densitometry. In a few lines: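 Bacterially expressed CaM (E. coli Rosetta (DE3), calcium-dependent phenyl-Sepharose purification) held at 35 μM, calcium present, with synthetic IQ-motif peptide at 18–350 μM; incubated 1 h at 22°C. Native 15% polyacrylamide gel in Tris/glycine pH 8.8, Coomassie-stained. Fraction bound = complex band/(complex + free CaM), background-corrected densitometry. Means of three independent experiments fitted to hyperbolic binding equation; Kd,app ± S.E.M. from fit.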

Turning to “3IQ2, peptide of the second IQ-motif of human IQGAP3”, the Kd with human calmodulin (human) was 27 µM.

With “3IQ3, peptide of the third IQ-motif of human IQGAP3”, the equilibrium dissociation constant (Kd) with human calmodulin (human) turned out to be 76 µM. Turning to Ac-KNVNSIVKIQAFFRARKAQDDYR-NH2 [3IQ4], at human CaM (calmodulin), the “Ranking of affinity for CaM” value is recorded as “followed by 3IQ4”.

As to “3IQ4, peptide of the fourth IQ-motif of human IQGAP3”, the dissociation constant (Kd) with human calmodulin (human) is 65 µM.

These data come from paper PMC3263943 (Bioscience Reports, 2011).
